Reference: ChEMBL document CHEMBL1799977, “Discovery of MK-0952, a selective PDE4 inhibitor for the treatment of long-term memory loss and mild cognitive impairment” (Bioorg Med Chem Lett, 2010)
pIC50: −log10 of the molar value. Activity calls are given as the source filed them. The rule behind the calls is not given here.

Key:
Brain [1] = experiment: Drug level in brain of Lister rat during water maze delayed matching to position test; conditions: in vivo, read-out: Drug uptake
Plasma [2] = experiment: Drug level in plasma of Lister rat during water maze delayed matching to position test
Rattus norvegicus [3] = experiment: Cognitive enhancing effect in Lister rat assessed as recognition of novel object at 0.1 mg/kg, po pretreated 90 mins before sample phase by novel object recognition test; type: functional, organism-based; parameters: dose 0.1 mg/kg
How it was run: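 Novel object recognition in rats. Oral dosing in 0.5% methocel 90 min before the sample trial, which ended at 25 s of exploration or 3 min. Choice trial followed with a familiar and a novel object. d2 score = (novel − familiar)/total exploration. n = 21–24; Newman–Keuls test.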

[4] = Inhibition of PDE4 activity in rat whole blood assessed as inhibition of LPS-induced TNF-alpha release; type: tissue-based
Rattus norvegicus [5] = organism: Rattus norvegicus; experiment: Cognitive enhancing effect in Lister rat assessed as change in escape latency pretreated 30 mins before sample phase by water maze delayed matching to position test; type: functional; conditions: read-out: MED
How it was run: (§1)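 Rats in a water maze with the platform moved daily, four 60 s trials per day over five days. Oral dosing in 0.5% methocel, 90 or 30 min before the sample trial. Savings score = escape latency difference between trials 1 and 2 over a 4 h delay. n = 10; Newman–Keuls test.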

Brain [6] = experiment: Drug level in brain of Lister rat during conditional taste aversion test; type: ADME, tissue-based; conditions: in vivo, read-out: Drug uptake
How it was run: (§2)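 Male hooded Lister rats in the conditioned taste aversion test given oral compound in 0.5% methocel. Plasma and whole brain levels were measured on the tested animals 90 min post-dosing.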

Plasma [7] = experiment: Drug level in plasma of Lister rat during conditional taste aversion test; type: ADME, cell-free
How it was run: as §2

Rattus norvegicus [8] = organism: Rattus norvegicus; experiment: Induction of adverse effect in Lister rat assessed as induction of malaise by conditional taste aversion test; type: organism-based; conditions: in vivo
How it was run: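 Singly housed male hooded Lister rats, water-deprived 22.5 h/day. On two conditioning days they had 20 min access to 0.1% saccharin, then received oral compound in 0.5% methocel, vehicle, or LiCl 30 mg/kg ip. Consumption on test day was compared with baseline (n = 6–8; Dunnett's test).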

[9] = Oral bioavailability in rat at 10 mg/kg; type: ADME, organism-based; conditions: in vivo
[10] = Metabolic stability in male rat hepatocytes assessed as compound metabolism level; type: ADME, cell-based, Hepatocyte; conditions: read-out: Activity
[11] = Metabolic stability in human hepatocytes assessed as compound metabolism level; type: ADME, cell-based, Hepatocyte; conditions: read-out: Activity
[12] = Metabolic stability in female rat hepatocytes assessed as compound metabolism level; type: ADME, cell-based, Hepatocyte; conditions: read-out: Activity
[13] = Metabolic stability in rhesus monkey hepatocytes assessed as compound metabolism level; type: ADME, cell-based, Macaca mulatta, Hepatocyte; conditions: read-out: Activity
Hepatocyte = experiment: Increase in CYP3A4 protein level in human primary hepatocytes at 10 uM by Western blot analysis relative to rifampicin; type: ADME, cell-based
How it was run: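 Human primary cultured hepatocytes exposed to 10 µM compound; CYP3A4 protein measured by Western blot relative to rifampicin at 10 µM.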

Rattus norvegicus [14] = organism: Rattus norvegicus; experiment: Cognitive enhancing effect in Lister rat assessed as change in escape latency pretreated 90 mins before sample phase by water maze delayed matching to position test; type: functional; conditions: read-out: MED
How it was run: as §1

Rattus norvegicus [15] = organism: Rattus norvegicus; experiment: Ratio MED for cognitive enhancing effect in lister rat during water maze delayed matching to position test to MED for adverse effect in lister rat during conditional taste aversion test; type: functional
How it was run: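 Therapeutic window as water maze MED over CTA MED. Water maze: rats dosed orally daily in 0.5% methocel before sample trial, 0.01–3.0 mg/kg, n = 10; four 60 s trials/day, 4 h inter-trial delay, savings score. CTA: water-deprived male hooded Lister rats, 20 min 0.1% saccharin on two conditioning days, oral dose immediately after; LiCl 30.0 mg/kg ip control; test-day intake.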

[16] = Inhibition of PDE4 activity in squirrel monkey whole blood assessed as inhibition of LPS-induced TNF-alpha release; type: tissue-based; conditions: Saimiri
[17] = Oral bioavailability in rhesus monkey at 10 mg/kg; type: ADME, organism-based, Macaca mulatta; conditions: in vivo
[18] = Half life in squirrel monkey at 10 mg/kg, po or 1 mg/kg, iv; type: ADME, organism-based; conditions: saimiri, in vivo
[19] = Drug excretion in bile cannulated male rat assessed as excretion of parent compound in bile at 3 mg/kg, iv using [3H]-labeled compound measured after 8 hrs; type: ADME, organism-based; parameters: dose 3 mg/kg, route intravenous; conditions: in vivo
How it was run: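 Permanently bile-cannulated male rats dosed iv with tritiated compound (3 mg/kg, 100 μCi/kg); bile collected 0–8 h and parent expressed as % of total radioactivity.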

CYP3A = CYP3A (Homo sapiens, UniProt P08684+P20815+P24462+Q9HB55); experiment: Inhibition of human CYP3A; type: ADME
Cytochrome P450 2C9 [20] = target: T1, Cytochrome P450 2C9 (Homo sapiens, UniProt P11712); experiment: Inhibition of human CYP2C9; type: ADME
T1 sequence (P11712 whole entry): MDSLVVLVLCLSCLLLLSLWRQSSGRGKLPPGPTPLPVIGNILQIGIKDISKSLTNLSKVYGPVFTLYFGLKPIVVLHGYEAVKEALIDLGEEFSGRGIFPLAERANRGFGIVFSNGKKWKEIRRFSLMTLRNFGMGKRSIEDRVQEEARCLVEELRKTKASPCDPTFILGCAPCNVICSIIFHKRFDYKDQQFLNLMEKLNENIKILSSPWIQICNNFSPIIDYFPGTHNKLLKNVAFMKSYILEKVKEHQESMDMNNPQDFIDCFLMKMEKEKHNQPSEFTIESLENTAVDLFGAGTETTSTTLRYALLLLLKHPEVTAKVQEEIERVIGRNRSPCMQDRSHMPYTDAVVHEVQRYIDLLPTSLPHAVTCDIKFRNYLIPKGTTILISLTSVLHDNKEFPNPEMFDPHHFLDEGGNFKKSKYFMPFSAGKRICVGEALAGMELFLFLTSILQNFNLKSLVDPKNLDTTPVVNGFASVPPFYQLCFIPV

[21] = Clearance in squirrel monkey at 10 mg/kg, po or 1 mg/kg, iv; type: ADME, organism-based; conditions: saimiri, in vivo
Phosphodiesterase 4 = Phosphodiesterase 4 (Homo sapiens, UniProt P27815+Q08499+Q07343+Q08493); experiment: Inhibition of PDE4 activity in human whole blood assessed as inhibition of LPS-induced TNF-alpha release
[22] = Half life in dog at 3 mg/kg, po or 1 mg/kg, iv; type: ADME, organism-based, Canis lupus familiaris; conditions: in vivo
[23] = Clearance in rhesus monkey at 10 mg/kg, po or 1 mg/kg, iv; type: ADME, organism-based, Macaca mulatta; conditions: in vivo
[24] = Oral bioavailability in dog at 3 mg/kg; type: ADME, organism-based, Canis lupus familiaris; conditions: in vivo
[25] = Half life in rat at 10 mg/kg, po or 3 mg/kg, iv; type: ADME, organism-based; conditions: in vivo
Cytochrome P450 1A2 = target: T2, Cytochrome P450 1A2 (Homo sapiens, UniProt P05177); experiment: Inhibition of human CYP1A2; type: ADME
T2 sequence (P05177 whole entry): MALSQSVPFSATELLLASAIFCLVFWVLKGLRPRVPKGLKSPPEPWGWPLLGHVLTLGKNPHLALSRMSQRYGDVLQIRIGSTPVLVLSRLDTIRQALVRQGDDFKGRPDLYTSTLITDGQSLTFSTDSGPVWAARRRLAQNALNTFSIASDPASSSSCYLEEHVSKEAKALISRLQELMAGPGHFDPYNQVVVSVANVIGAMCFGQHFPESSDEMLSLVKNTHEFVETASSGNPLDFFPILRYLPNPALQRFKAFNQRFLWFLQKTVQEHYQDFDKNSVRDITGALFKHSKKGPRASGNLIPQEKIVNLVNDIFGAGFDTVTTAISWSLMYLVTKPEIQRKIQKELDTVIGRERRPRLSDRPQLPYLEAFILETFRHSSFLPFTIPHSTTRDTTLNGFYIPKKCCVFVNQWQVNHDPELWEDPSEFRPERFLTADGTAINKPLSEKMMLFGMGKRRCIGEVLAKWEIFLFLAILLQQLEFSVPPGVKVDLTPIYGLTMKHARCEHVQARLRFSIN

[26] = Inhibition of PDE4 activity in rhesus monkey whole blood assessed as inhibition of LPS-induced TNF-alpha release; type: tissue-based; conditions: Macaca mulatta
[27] = Metabolic stability in dog hepatocytes assessed as compound metabolism level; type: ADME, cell-based, Canis lupus familiaris, Hepatocyte; conditions: read-out: Activity
[28] = target: 3',5'-cyclic-AMP phosphodiesterase 4A (Homo sapiens, UniProt P27815); experiment: Inhibition of PDE4A; conditions: pooled result: one value given for 3 cell lines, strains, targets or settings
Chain of 3',5'-cyclic-AMP phosphodiesterase 4A (P27815 whole entry, the tested form may be a part): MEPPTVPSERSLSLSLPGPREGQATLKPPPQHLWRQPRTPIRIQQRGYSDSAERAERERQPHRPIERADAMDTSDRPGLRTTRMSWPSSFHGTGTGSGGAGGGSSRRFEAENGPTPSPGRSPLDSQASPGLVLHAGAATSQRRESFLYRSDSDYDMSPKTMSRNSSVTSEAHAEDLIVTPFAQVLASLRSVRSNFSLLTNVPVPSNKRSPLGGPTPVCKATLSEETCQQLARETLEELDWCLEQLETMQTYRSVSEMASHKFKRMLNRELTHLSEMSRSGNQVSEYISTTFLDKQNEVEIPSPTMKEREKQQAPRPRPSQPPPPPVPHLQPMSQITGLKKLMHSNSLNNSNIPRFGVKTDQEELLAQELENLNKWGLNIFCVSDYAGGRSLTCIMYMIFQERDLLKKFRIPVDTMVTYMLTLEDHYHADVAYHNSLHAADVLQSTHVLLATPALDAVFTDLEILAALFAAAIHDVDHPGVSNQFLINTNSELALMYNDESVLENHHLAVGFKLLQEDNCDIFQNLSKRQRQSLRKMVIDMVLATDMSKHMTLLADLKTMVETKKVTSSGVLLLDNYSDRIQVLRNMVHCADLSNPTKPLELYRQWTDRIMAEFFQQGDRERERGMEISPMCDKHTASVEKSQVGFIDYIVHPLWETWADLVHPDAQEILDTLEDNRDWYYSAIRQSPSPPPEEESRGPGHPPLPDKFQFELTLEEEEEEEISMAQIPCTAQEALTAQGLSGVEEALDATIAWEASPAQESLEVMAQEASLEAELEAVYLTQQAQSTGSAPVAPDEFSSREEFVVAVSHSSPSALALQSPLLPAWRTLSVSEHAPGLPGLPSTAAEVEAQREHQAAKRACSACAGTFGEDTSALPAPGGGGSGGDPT
How it was run: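 Catalytic domains of PDE4A, B and D expressed as GST constructs in SF9 cells (baculovirus). IC50s are averages of at least two experiments.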

[29] = Half life in rhesus monkey at 10 mg/kg, po or 1 mg/kg, iv; type: ADME, organism-based, Macaca mulatta; conditions: in vivo
[30] = Clearance in rat at 10 mg/kg, po or 3 mg/kg, iv; type: ADME, organism-based; conditions: in vivo
[31] = Clearance in dog at 3 mg/kg, po or 1 mg/kg, iv; type: ADME, organism-based, Canis lupus familiaris; conditions: in vivo
[32] = Oral bioavailability in squirrel monkey at 10 mg/kg; type: ADME, organism-based; conditions: saimiri, in vivo
Cytochrome P450 2D6 = Cytochrome P450 2D6 (Homo sapiens, UniProt P10635); experiment: Inhibition of human CYP2D6; type: ADME
Chain of Cytochrome P450 2D6 (P10635 whole entry): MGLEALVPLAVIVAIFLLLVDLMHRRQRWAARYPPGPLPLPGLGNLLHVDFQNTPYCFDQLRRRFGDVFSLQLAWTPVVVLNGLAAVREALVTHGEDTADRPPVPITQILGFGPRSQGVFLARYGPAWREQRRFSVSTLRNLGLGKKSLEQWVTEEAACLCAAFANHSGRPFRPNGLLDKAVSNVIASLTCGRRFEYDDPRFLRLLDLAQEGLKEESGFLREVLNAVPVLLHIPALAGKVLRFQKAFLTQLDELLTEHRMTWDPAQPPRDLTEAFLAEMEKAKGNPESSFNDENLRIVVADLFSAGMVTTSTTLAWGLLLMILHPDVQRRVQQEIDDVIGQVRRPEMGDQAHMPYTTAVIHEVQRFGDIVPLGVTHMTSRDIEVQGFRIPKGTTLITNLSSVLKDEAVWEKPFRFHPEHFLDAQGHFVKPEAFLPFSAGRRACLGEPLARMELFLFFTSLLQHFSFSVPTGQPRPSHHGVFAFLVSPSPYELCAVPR

Cytochrome P450 2C9 [33] = target: T1, Cytochrome P450 2C9; experiment: Competitive inhibition of CYP2C9; type: ADME
Rattus norvegicus [34] = organism: Rattus norvegicus; experiment: Cognitive enhancing effect in Lister rat assessed as change in escape latency pretreated before sample phase by water maze delayed matching to position test; type: functional; conditions: read-out: MED
How it was run: as §1

[35] = Ratio IC50 for PDE4 activity in human whole blood to IC50 for PDE4; type: tissue-based
How it was run: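 Ratio of two IC50s. The numerator is from human whole blood stimulated with LPS, read as inhibition of TNF-α release. The denominator (PDE4QT) is the mean of the IC50s on the PDE4A, B and D catalytic domains. These were expressed as GST constructs in Sf9 cells by baculovirus. Each IC50 is the average of at least two experiments.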

Q: For `Cc1noc(/C(=C/c2cccc(-c3cc(C(C)(C)S(C)(=O)=O)cc4cccnc34)c2)c2ccc(S(C)(=O)=O)cc2)n1`, which concentration (Brain [1]) is on record?
A: 5.1 nM

Q: And the concentration (Plasma [2])?
A: 27 nM

Q: And the Activity (Rattus norvegicus [3])?
A: Active

Q: And the pIC50 [4]?
A: 7.64

Q: And the minimal effective dose (Rattus norvegicus [5])?
A: 0.3 mg/kg

Q: What about the concentration (Brain [6]) of the same compound?
A: 21 nM

Q: And the concentration (Plasma [7])?
A: 113 nM

Q: What about the MED (Rattus norvegicus [8]) of the same compound?
A: 1 mg/kg

Q: Which results are given for `O=C(NC1CC1)c1cn(-c2cccc(-c3ccc([C@@H]4C[C@H]4C(=O)O)c(F)c3)c2)c2ncccc2c1=O`?
A: bioavailability [9]: 38%; metabolised [10]: 5%; concentration (Brain [1]): 9.2 nM; metabolised [11]: 2%; metabolised [12]: 20%; metabolised [13]: 10%; concentration (Plasma [2]): 390 nM; Activity (Hepatocyte): 23%; minimal effective dose (Rattus norvegicus [14]): 0.1 mg/kg; pIC50 [4]: 6.35; Ratio (Rattus norvegicus [15]): 100; pIC50 [16]: 7.28; bioavailability [17]: 77%; half-life [18]: 4.3 h; Activity [19]: > 35%; pIC50 (CYP3A): < 4.00; pIC50 (Cytochrome P450 2C9 [20]): < 4.00; clearance [21]: 1.7 mL/min/kg; IC50 (Phosphodiesterase 4): 550 nM; half-life [22]: 6.6 h; clearance [23]: 1.3 mL/min/kg; bioavailability [24]: 100%; half-life [25]: 3.5 h; concentration (Brain [6]): 290 nM; concentration (Plasma [7]): 12000 nM; pIC50 (Cytochrome P450 1A2): < 4.00; pIC50 [26]: 6.03; MED (Rattus norvegicus [8]): 10 mg/kg; metabolised [27]: 30%; pIC50 [28]: 9.28; half-life [29]: 6.5 h; clearance [30]: 1 mL/min/kg; clearance [31]: 3.7 mL/min/kg; bioavailability [32]: 41%; pIC50 (Cytochrome P450 2D6): < 4.00

Q: Which concentration (Brain [1]) does the source give for `O=C(NC1CC1)c1cn(-c2cccc(C#Cc3ccc[n+]([O-])c3)c2)c2ncccc2c1=O` [MK-0873] here?
A: 15 nM

Q: And the concentration (Plasma [2])?
A: 258 nM

Q: What about the pIC50 [4] of the same compound?
A: 7.19

Q: What about the IC50 (Phosphodiesterase 4) of the same compound?
A: 190 nM

Q: And the concentration (Brain [6])?
A: 48 nM

Q: What about the pIC50 (Cytochrome P450 2C9 [33]) of the same compound?
A: 4.40

Q: What about the concentration (Plasma [7]) of the same compound?
A: 828 nM

Q: What about the minimal effective dose (Rattus norvegicus [34]) of the same compound?
A: 0.3 mg/kg

Q: And the MED (Rattus norvegicus [8])?
A: 1 mg/kg

Q: What about the pIC50 [28] of the same compound?
A: 8.29

Q: What about the Ratio IC50 [35] of the same compound?
A: 37
